Type in all cases: ADME, organism-based
Data set [1] can be described thus: Cmax in healthy human at […], po administered as single dose. The settings on record: in vivo. Details: route oral. In short, it runs like this:
(§1)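 Healthy male and female subjects (n=9), fasted 8 h before and 4 h after a single oral 400 mg raltegravir dose. Plasma sampled 0–48 h postdose and measured by liquid-liquid extraction then reverse-phase HPLC-MS/MS (LLOQ 2 ng/ml). AUC0-∞ from a biexponential fit plus linear/log trapezoidal rule. Cmax and Tmax read from the data. C12 taken at the nominal 12 h sample.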

Data set [2] can be described thus: Cmin in healthy human at […], po administered as single dose after 12 hrs in presence of […], po rifampin. The settings on record: in vivo, read-out: Cmin. In short, it runs like this:
(§2)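 Same subjects after a washout of at least 4 days, given rifampin 600 mg orally once daily for 15 days. On day 14, a single fasted oral 400 mg raltegravir dose was given with rifampin. Plasma sampled 0–48 h postdose and assayed by HPLC-MS/MS. AUC0-∞ by biexponential fit plus trapezoidal rule. Cmax, Tmax and nominal 12 h C12 read directly.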

A short description of data set [3]: Cmin in healthy human at […], po administered as single dose after 12 hrs. Details: route oral. The settings on record: in vivo, read-out: Cmin. In short, it runs like this: as §1
The nature of data set [4]: Primary phase half life in healthy human at […], po administered as single dose. Details: route oral. The settings on record: in vivo. In short, it runs like this: (§3)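 Study 1: open-label two-period fixed-sequence design in healthy adults (nine completed). A single 400 mg oral dose was given fasted (8 h before, 4 h after), then after at least 4 days washout, 600 mg rifampin orally once daily for 15 days, with 400 mg raltegravir given on day 14. Plasma sampled 0–48 h; LC-MS/MS (LLOQ 2 ng/ml). Biexponential fit weighted 1/(predicted concentration)²; t1/2 = ln(2)/α or β.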

Data set [5] is described as follows: Cmax in healthy human at […], po administered as single dose in presence of […], po rifampin. The settings on record: in vivo. Also noted: route oral. In short, it runs like this: as §2
Data set [6] can be described thus: Terminal half life in healthy human at […], po administered as single dose in presence of […], po rifampin. The settings on record: in vivo, read-out: beta t1/2 (converted). In short, it runs like this:
as §3

Data set [7] can be described thus: AUC(0 to 12 hrs) in healthy human at […], po BID for 4 days. Details: time < 12 hr, route oral. The settings on record: plasma. In short, it runs like this: (§4)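 Healthy male and female subjects given raltegravir 400 mg orally every 12 h for 4 days. A light meal was taken 2 h before the day 4 morning dose. Plasma sampled 0–12 h after that dose and assayed by HPLC-MS/MS (LLOQ 2 ng/ml). AUC0-12 by linear-up/log-down trapezoidal rule. Cmax, Tmax and nominal 12 h C12 read from the data.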

Data set [8] can be described thus: Terminal half life in healthy human at […], po administered as single dose. Also noted: route oral. The settings on record: in vivo, read-out: beta t1/2 (converted). In short, it runs like this: as §3
The nature of data set [9]: AUC (0 to infinity) in healthy human at […], po administered as single dose in presence of […], po rifampin. Also noted: route oral, time infinity. The settings on record: plasma. In short, it runs like this:
as §2

The nature of data set [10]: Cmax in healthy human at […], po BID for 14 days in presence of […], po rifampin. Details: route oral. The settings on record: in vivo. In short, it runs like this: (§5)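 Same subjects given raltegravir 800 mg orally every 12 h plus rifampin 600 mg orally once daily for 14 days. A light meal was taken 2 h before the day 14 morning dose. Plasma sampled 0–12 h postdose and assayed by HPLC-MS/MS. AUC0-12 by linear-up/log-down trapezoidal rule. Cmax, Tmax and C12 read directly.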

A short description of data set [11]: Primary phase half life in healthy human at […], po administered as single dose in presence of […], po rifampin. The settings on record: in vivo. In short, it runs like this:
as §3

The nature of data set [12]: Cmin in healthy human at […], po BID for 14 days after 12 hrs in presence of […], po rifampin. The settings on record: in vivo, read-out: Cmin. In short, it runs like this: as §5
A short description of data set [13]: AUC (0 to infinity) in healthy human at […], po administered as single dose. Also noted: time infinity, route oral. The settings on record: plasma. In short, it runs like this: as §1
A short description of data set [14]: Cmin in healthy human at […], po BID for 4 days after 12 hrs. Details: route oral. The settings on record: in vivo, read-out: Cmin. In short, it runs like this:
as §4

Data set [15] in a line: AUC(0 to 12 hrs) in healthy human at […], po BID for 14 days in presence of […], po rifampin. The settings on record: plasma. Details: time < 12 hr, route oral. In short, it runs like this:
as §5

Data set [16] in a line: Tmax in healthy human at […], po BID for 14 days in presence of […], po rifampin. The settings on record: in vivo. In short, it runs like this:
as §5

Data set [17] can be described thus: Tmax in healthy human at […], po administered as single dose in presence of […], po rifampin. The settings on record: in vivo. In short, it runs like this: as §2

Consider `Cc1nnc(C(=O)NC(C)(C)c2nc(C(=O)NCc3ccc(F)cc3)c(O)c(=O)n2C)o1` [RALTEGRAVIR], for which the values for the Cmax in data set [1], in data set [5] and in [10] were 8.61 µM, 5.34 µM and 1.95 µM, respectively. Further, the concentration at 12 h in data set [2] amounted to 0.0363 µM; in [3], 0.0921 µM; in data set [12] it was 0.0435 µM; in data set [14] it was 0.0925 µM. Further, the half-life in [4] was 1.07 h; in data set [6] it was 9.6 h; in data set [8], 8.5 h; in [11] it was 0.93 h. In addition, the AUC at 12 h amounted to 4.61 µM·h in data set [7] and 5.85 µM·h in [15]. Moreover, the values for the AUC(0-inf) in [9] and in data set [13] were 16.5 µM·h and 27.6 µM·h, respectively. The Tmax in data set [16] is 1.75 h; in data set [17], 3 h.

These data come from ChEMBL document CHEMBL1649522, “Effect of rifampin, a potent inducer of drug-metabolizing enzymes, on the pharmacokinetics of raltegravir” (Antimicrob Agents Chemother, 2009).
